Results collected from several papers.
Lines come from different studies, so protocols differ.
Cell line: MDA-MB-231
Read-out: cell growth or viability

Compound	method	time	endpoint	result
CCOP1(=O)CC=Cc2cc(N)ccc2O1 (stereo not drawn)	MTT	72 h	Emax	10 to 15%
[C-]#[O+].[C-]#[O+].[C-]#[O+].[C-]#[O+].[C-]#[O+].[C-]#[O+].[C-]#[O+].[C-]#[O+].[C-]#[O+].[C-]#[O+].[Mn].[Mn]	MTT	48 h	IC50	25400 nM
CC[C@H](C)[C@@H]([C@@H](CC(=O)N1CCC[C@H]1[C@H](OC)[C@@H](C)C(=O)N[C@H](C)[C@@H](O)c1ccccc1)OC)N(C)C(=O)[C@@H](NC(=O)[C@@H](NC)C(C)C)C(C)C	CCK-8	–	IC50	8.28 nM
O=C1c2ccccc2-c2c3c(cc4ccnc1c24)OCO3	MTT	75 h	IC50	49000 nM
COc1ccc(NC(=O)Nc2ccc3c(c2)C=CCP(=O)(O)O3)cc1	MTT	72 h	Emax	50%
CC[C@H](C)[C@@H]([C@@H](CC(=O)N1CCC[C@H]1[C@H](OC)[C@@H](C)C(=O)N[C@H](C)[C@@H](O)c1ccccc1)OC)N(C)C(=O)[C@@H](NC(=O)[C@H](C(C)C)N(C)C(=O)OCc1ccc(NC(=O)[C@H](CCCNC(N)=O)NC(=O)[C@@H](NC(=O)CCOCCOCCOCCOCCC(=O)N[C@@H]2CSSC[C@H](C(=O)O)NC(=O)CNC(=O)[C@@H](CCCNC(=N)N)NC(=O)CNC(=O)[C@@H](C(C)C)NC(=O)CNC(=O)[C@@H](C)NC(=O)[C@@H](CCCNC(=N)N)NC2=O)C(C)C)cc1)C(C)C	resazurin	24 h	IC50	120 nM
CC(=O)N[C@H]1[C@@H](O[C@@H]2O[C@H](C[C@@H](O)[C@H]3O[C@@H](n4ccc(=O)[nH]c4=O)[C@H](O)[C@@H]3O)[C@H](O)[C@H](O)[C@H]2NC(=O)/C=C/CCCCCCCCCC(C)C)O[C@H](CO)[C@@H](O)[C@@H]1O	WST-1	–	IC50	170 nM
N.N.[Cl][Pt][Cl]	MTT	–	IC50	> 100000 nM
N.N.[Cl][Pt][Cl]	MTT	48 h	IC50	40000 nM
COc1c(C)c2c(c(O)c1C/C=C(\C)CCC(=O)O)C(=O)OC2	–	–	IC50	1200 nM
C=CCNC1=C2C[C@@H](C)C[C@H](OC)[C@H](O)[C@@H](C)/C=C(\C)[C@H](OC(N)=O)[C@@H](OC)/C=C\C=C(/C)C(=O)NC(=CC1=O)C2=O	–	72 h	IC50	19500 nM
CC(C)=C[C@H]1C[C@H](C)[C@]2(CC[C@]3(C)C[C@H]4[C@H](C(=O)C[C@@]4(C)O)/C(C=O)=C\C[C@H]32)O1	–	–	IC50	58.2 nM
